Values joined by “and” are separate entries in the source; they are usually repeats but may differ in a detail not shown here. Identical values can stand only once. “Also recorded” adds a separate entry of the source.
Legend:
[1] = Plasma glasdegib pharmacokinetics after single oral doses; type: in vivo, human; conditions: for AUCextrap / CL/F: fasted, n=35, arithmetic mean ± SD; for Cmax / half-life: human, plasma, po
Outline: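 Healthy volunteers in a randomized, double-blind, 4-period crossover received single oral doses after an overnight fast (≥10 hours), with washout ≥6 days. Plasma was assayed by validated HPLC-MS/MS: calibration 3–3000 ng/mL with 1/concentration² weighting, LLOQ 3 ng/mL, samples stored at −70°C. Cmax, Tmax, AUClast, AUCinf, CL/F, apparent volume and terminal half-life were derived by noncompartmental analysis.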

[2] = tested on: cardiac repolarization (QTc interval) in healthy volunteers; experiment: Thorough QT study: ANCOVA of QTcF versus time-matched placebo; type: in vivo, human; conditions: for QTcF Difference (Glasdegib‐Placebo) (90%CI) / QTcF LS Mean: N = 35
[3] = tested on: cardiac repolarization (QTc interval) in healthy volunteers; experiment: Exposure-response; type: in vivo, human
[4] = tested on: healthy volunteers; experiment: Safety and tolerability; type: in vivo, human
[5] = tested on: human ether‐à‐go‐go‐related gene (hERG) potassium channels; conditions: human embryonic kidney 293 cells; cited from earlier work
[6] = tested on: patients with advanced hematologic malignancies; conditions: cited from earlier work
[7] = patient population, cited from earlier work
[8] = glasdegib 150 mg single oral dose
[9] = glasdegib 300 mg single oral dose
[10] = glasdegib 150 mg single dose, 0.5 h postdose
[11] = glasdegib 150 mg single dose, 1 h postdose
[12] = glasdegib 150 mg single dose, 1.5 h postdose
[13] = glasdegib 150 mg single dose, 2 h postdose
[14] = glasdegib 150 mg single dose, 3 h postdose
[15] = glasdegib 150 mg single dose, 4 h postdose
[16] = glasdegib 150 mg single dose, 6 h postdose
[17] = glasdegib 150 mg single dose, 24 h postdose
[18] = glasdegib 300 mg single dose, 0.5 h postdose
[19] = glasdegib 300 mg single dose, 1 h postdose
[20] = glasdegib 300 mg single dose, 1.5 h postdose
[21] = glasdegib 300 mg single dose, 2 h postdose
[22] = glasdegib 300 mg single dose, 3 h postdose
[23] = glasdegib 300 mg single dose, 4 h postdose
[24] = glasdegib 300 mg single dose, 6 h postdose
[25] = glasdegib 300 mg single dose, 24 h postdose
[26] = moxifloxacin 400 mg single dose

**Q.** Which AUCextrap [1, 8] does the source give for `CN1CC[C@@H](NC(=O)Nc2ccc(C#N)cc2)C[C@@H]1c1nc2ccccc2[nH]1` [Glasdegib] here?
**A.** 0.6660 ± 0.30%

**Q.** What about the CL/F [1, 8] of the same compound?
**A.** 10.37 ± 3.58 L/h

**Q.** What about the AUCextrap [1, 9] of the same compound?
**A.** 0.4113 ± 0.19%

**Q.** What about the CL/F [1, 9] of the same compound?
**A.** 10.09 ± 3.05 L/h

**Q.** What about the Cmax ([1]; 150 mg) of the same compound?
**A.** 1120 ± 388 ng/mL

**Q.** And the half-life ([1]; 150 mg)?
**A.** 15.8 ± 2.06 h

**Q.** What about the Cmax ([1]; 300 mg) of the same compound?
**A.** 2300 ± 651 ng/mL

**Q.** What about the half-life ([1]; 300 mg) of the same compound?
**A.** 15.5 ± 1.77 h

**Q.** And the “dose proportionality of geometric mean AUCinf and Cmax” value ([1]; single oral doses of 150 and 300 mg)?
**A.** increased proportionally with dose

**Q.** And the “highest 90%CI upper bound for the largest and placebo‐ and baseline‐adjusted QTcF change” value ([2]; glasdegib 150 mg (therapeutic plasma exposure), 4 hours postdose)?
**A.** 10.22 milliseconds

**Q.** What about the “upper bound of the 2‐sided 90%CIs for all time‐matched least‐squares mean differences in QTcF between glasdegib and placebo” value ([2]; glasdegib 150 mg and 300 mg single doses) of the same compound?
**A.** < 20 milliseconds

**Q.** What about the “QTcF Difference (Glasdegib‐Placebo) (90%CI)” value (“QTcF Difference … (90%CI)” for short) [2, 10] of the same compound?
**A.** −0.09 (−2.28 to 2.09) Milliseconds

**Q.** And the “QTcF LS Mean” value [2, 10]?
**A.** 406.43 Milliseconds

**Q.** What about the “QTcF Difference … (90%CI)” value [2, 11] of the same compound?
**A.** 2.07 (−0.11 to 4.25) Milliseconds

**Q.** And the “QTcF LS Mean” value [2, 11]?
**A.** 407.86 Milliseconds

**Q.** What about the “QTcF Difference … (90%CI)” value [2, 12] of the same compound?
**A.** 5.17 (2.99‐7.35) Milliseconds

**Q.** What about the “QTcF LS Mean” value [2, 12] of the same compound?
**A.** 410.08 Milliseconds

**Q.** What about the “QTcF Difference … (90%CI)” value [2, 13] of the same compound?
**A.** 5.98 (3.80‐8.16) Milliseconds

**Q.** And the “QTcF LS Mean” value [2, 13]?
**A.** 410.58 Milliseconds

**Q.** And the “QTcF Difference … (90%CI)” value [2, 14]?
**A.** 7.76 (5.58‐9.95) Milliseconds

**Q.** What about the “QTcF LS Mean” value [2, 14] of the same compound?
**A.** 412.06 Milliseconds

**Q.** What about the “QTcF Difference … (90%CI)” value [2, 15] of the same compound?
**A.** 8.03 (5.85‐10.22) Milliseconds

**Q.** And the “QTcF LS Mean” value [2, 15]?
**A.** 413.23 Milliseconds

**Q.** And the “QTcF Difference … (90%CI)” value [2, 16]?
**A.** 5.11 (2.93‐7.29) Milliseconds

**Q.** What about the “QTcF LS Mean” value [2, 16] of the same compound?
**A.** 407.38 Milliseconds

**Q.** What about the “QTcF Difference … (90%CI)” value [2, 17] of the same compound?
**A.** 5.92 (3.74‐8.10) Milliseconds

**Q.** And the “QTcF LS Mean” value [2, 17]?
**A.** 410.98 Milliseconds

**Q.** And the “highest 90%CI upper bound for the largest, placebo‐ and baseline‐adjusted QTcF change” value ([2]; glasdegib 300 mg (supratherapeutic plasma exposure), 3 hours postdose)?
**A.** 15.61 milliseconds

**Q.** What about the “QTcF Difference … (90%CI)” value [2, 18] of the same compound?
**A.** 0.65 (−1.53 to 2.83) Milliseconds

**Q.** What about the “QTcF LS Mean” value [2, 18] of the same compound?
**A.** 407.18 Milliseconds

**Q.** What about the “QTcF Difference … (90%CI)” value [2, 19] of the same compound?
**A.** 5.14 (2.96‐7.32) Milliseconds

**Q.** What about the “QTcF LS Mean” value [2, 19] of the same compound?
**A.** 410.92 Milliseconds

**Q.** And the “QTcF Difference … (90%CI)” value [2, 20]?
**A.** 9.84 (7.66‐12.02) Milliseconds

**Q.** What about the “QTcF LS Mean” value [2, 20] of the same compound?
**A.** 414.75 Milliseconds

**Q.** What about the “QTcF Difference … (90%CI)” value [2, 21] of the same compound?
**A.** 11.06 (8.88‐13.24) Milliseconds

**Q.** And the “QTcF LS Mean” value [2, 21]?
**A.** 415.66 Milliseconds

**Q.** What about the “QTcF Difference … (90%CI)” value [2, 22] of the same compound?
**A.** 13.43 (11.25‐15.61) Milliseconds

**Q.** What about the “QTcF LS Mean” value [2, 22] of the same compound?
**A.** 417.72 Milliseconds

**Q.** And the “QTcF Difference … (90%CI)” value [2, 23]?
**A.** 13.41 (11.23‐15.59) Milliseconds

**Q.** What about the “QTcF LS Mean” value [2, 23] of the same compound?
**A.** 418.60 Milliseconds

**Q.** What about the “QTcF Difference … (90%CI)” value [2, 24] of the same compound?
**A.** 10.82 (8.64‐13.00) Milliseconds

**Q.** What about the “QTcF LS Mean” value [2, 24] of the same compound?
**A.** 413.08 Milliseconds

**Q.** And the “QTcF Difference … (90%CI)” value [2, 25]?
**A.** 8.91 (6.73‐11.09) Milliseconds

**Q.** And the “QTcF LS Mean” value [2, 25]?
**A.** 413.96 Milliseconds

**Q.** What about the “PK/PD hysteresis (lag between plasma concentration and effect on QTc)” value ([3]; 150 and 300 mg single doses) of the same compound?
**A.** No PK/PD hysteresis

**Q.** What about the “mean slope estimate describing the ∆QTcF‐concentration relationship” value ([3]; LME model) of the same compound?
**A.** 0.005 ms/ng/mL

**Q.** And the “effect on heart rate (change in RR interval, ∆RR versus concentration)” value ([3]; LME model of ∆RR versus glasdegib concentration)?
**A.** not to have a meaningful effect on heart rate; also recorded: relationship of negligible magnitude

**Q.** What about the “Slope Estimate From Final Model, ∆QTcF per ng/mL (95%CI)” value ([3]; QTcF, LME model) of the same compound?
**A.** 0.005 (0.004‐0.006) Milliseconds per ng/mL

**Q.** And the “Slope Estimate From Final Model, ∆QTcS per ng/mL (95%CI)” value ([3]; QTcS (study population-specific correction), LME model)?
**A.** 0.004 (0.003‐0.005) Milliseconds per ng/mL

**Q.** What about the “Model‐Derived ∆∆QTcS (90%CI)” value ([3]; Supratherapeutic Steady‐State Cmax (2445 ng/mL)) of the same compound?
**A.** 11.89 (10.14‐13.64) Milliseconds

**Q.** And the “Model‐Derived ∆∆QTcF (90%CI)” value ([3]; Supratherapeutic Steady‐State Cmax (2445 ng/mL), 200 mg once daily)?
**A.** 13.72 (11.95‐15.49) Milliseconds

**Q.** What about the “Model‐Derived ∆∆QTcS (90%CI)” value ([3]; Therapeutic Steady‐State Cmax (1137 ng/mL)) of the same compound?
**A.** 6.55 (5.68‐7.43) Milliseconds

**Q.** And the “Model‐Derived ∆∆QTcF (90%CI)” value ([3]; Therapeutic Steady‐State Cmax (1137 ng/mL), 100 mg once daily)?
**A.** 7.34 (6.46‐8.22) Milliseconds

**Q.** And the “Model‐Derived ∆∆QTcF (90%CI)” value ([3]; Therapeutic Steady‐State Cmax (1137 ng/mL), 100 mg once daily, listed as glasdegib)?
**A.** 7.3 Milliseconds and 7.34 Milliseconds

**Q.** And the “upper bound of the 90%CI of mean predicted ΔΔQTcF” value ([3]; mean therapeutic glasdegib Cmax)?
**A.** < 10 milliseconds

**Q.** What about the “upper bound of the 90%CI of mean predicted ΔΔQTcF” value ([3]; supratherapeutic glasdegib Cmax (twice the therapeutic dose)) of the same compound?
**A.** < 20 milliseconds

**Q.** What about the “treatment‐emergent AEs (TEAEs), number” value ([4]; glasdegib 150 mg single dose) of the same compound?
**A.** 25

**Q.** And the “treatment‐related AEs (TRAEs), number” value ([4]; glasdegib 150 mg single dose)?
**A.** 20

**Q.** What about the “treatment‐emergent AEs (TEAEs), number” value ([4]; glasdegib 300 mg single dose) of the same compound?
**A.** 26

**Q.** And the “treatment‐related AEs (TRAEs), number” value ([4]; glasdegib 300 mg single dose)?
**A.** 20

**Q.** And the “tolerability (in words)” value ([4]; single oral doses of 150 and 300 mg, healthy adult subjects)?
**A.** well tolerated

**Q.** And the “hERG potassium channel inhibition (in words)” value [5]?
**A.** inhibit the human ether‐à‐go‐go‐related gene (hERG) potassium channels in a concentration‐dependent manner

**Q.** And the “QTc experienced by some patients” value ([6]; multiple dosing at 400 mg and 600 mg once daily)?
**A.** > 500 milliseconds

**Q.** And the maximum tolerated dose ([6]; single-agent, patients with advanced hematologic malignancies)?
**A.** 400 mg once daily

**Q.** What about the “Therapeutic Steady‐State Cmax” value ([7]; 100 mg once daily) of the same compound?
**A.** Therapeutic Steady‐State Cmax (1137 ng/mL)

**Q.** And the “Supratherapeutic Steady‐State Cmax” value ([7]; 200 mg once daily)?
**A.** Supratherapeutic Steady‐State Cmax (2445 ng/mL)

**Q.** Which results are given for `COc1c(N2C[C@@H]3CCCN[C@@H]3C2)c(F)cc2c(=O)c(C(=O)O)cn(C3CC3)c12` [Moxifloxacin]?
**A.** treatment‐emergent AEs (TEAEs), number [4, 26]: 27; treatment‐related AEs (TRAEs), number [4, 26]: 23
